Test results from ChEMBL document CHEMBL4002595, “Metadynamics for Perspective Drug Design: Computationally Driven Synthesis of New Protein-Protein Interaction Inhibitors Targeting the EphA2 Receptor” (J Med Chem, 2017).
Values after ≈ are worked out from the molar mass of the structure shown. Blank lines part the entries; values can stand above or below the compound they belong to. Active and inactive are the calls of the source. The rule behind the calls is not given here.

Tests used:
Ephrin type-A receptor 2 = Ephrin type-A receptor 2 (Mus musculus, UniProt Q03145); experiment: Displacement of biotinylated ephrin-A1-Fc from recombinant mouse EphA2 receptor preincubated for 1 hr followed by biotinylated ephrin-A1-Fc addition measured after 4 hrs by ELISA method
[1] = biological target: Ephrin type-A receptor 2 (Mus musculus) (UniProt Q03145); experiment: Displacement of biotinylated ephrin-A1-Fc from recombinant mouse EphA2 receptor up to 100 uM preincubated for 1 hr followed by biotinylated ephrin-A1-Fc addition measured after 4 hrs by ELISA method
Method in brief: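 EphA2-Fc (1 µg mL⁻¹ in PBS pH 7.4) was coated overnight at 4 °C, then blocked with PBS + 0.5% BSA for 1 h at 37 °C. Compounds in 1% DMSO were added for 1 h at 37 °C. Biotinylated ephrin-A1-Fc was then added at its K_D for 4 h at 37 °C. Detection used streptavidin-HRP (20 min, RT), TMB/H₂O₂, HCl stop and A450. IC₅₀ came from one-site competition nonlinear regression; mean of ≥3 independent experiments.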

[2] = Cmax in mouse at 30 mg/kg, administered as single dose via oral gavage by HPLC-ESI-MS/MS analysis; assay type: ADME, organism-based; set-up: dose 30 mg/kg, route oral; settings: in vivo
Method in brief: (§1)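 Male mice, fasted, groups of four; single oral gavage at 30 mg/kg in 0.5% methylcellulose (10/90 v/v). Tail-puncture blood at 5-7 time points between 15 and 1440 min, centrifuged 5000 rpm 10 min, plasma stored at -20 °C, quantified by HPLC-ESI-MS/MS. Reported as means ± SEM.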

[3] = Half-life in mouse liver microsomes at 1 uM in presence of NADPH by HPLC-ESI-MS/MS analysis; assay type: ADME, microsome
Liver [4] = experiment: Drug metabolism in mouse liver microsomes assessed as (S)-3-((S)-4-((5R,8R,9S,10S,13R,14S,17R)-10,13-dimethyl-3-oxohexadecahydro-1H-cyclopenta[a]phenanthren-17-yl)pentanamido)-4-(1H-indol-3-yl)butanoic acid formation by HPLC-ESI-MS/MS analysis; assay type: ADME, microsome
Plasma [5] = experiment: Drug uptake in mouse plasma at 30 mg/kg, administered as single dose via oral gavage after 120 min by HPLC-ESI-MS/MS analysis; settings: in vivo
[6] = Kinetic solubility in MOPS buffer at pH 7.4 measured after 4 hrs by HPLC-ESI-MS/MS analysis; assay type: physicochemical; settings: read-out: Kinetic_solubility
Method in brief: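 DMSO stock (10 mM) diluted into 50 mM MOPS pH 7.4, ionic strength 0.15 M with KCl, final 1% DMSO. Agitated 4 h at 25 ± 3 °C, centrifuged 1,000 g 10 min. Supernatant diluted 1:1 with MeOH containing internal standard, quantified by HPLC-ESI-MS/MS against per-compound MeOH calibration curves.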

[7] = Stability in mouse plasma assessed as compound remaining at 1 uM after 24 hrs by HPLC-ESI-MS/MS analysis; assay type: ADME, cell-free; settings: read-out: Stability
Method in brief: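 Mouse plasma diluted to 80% (v/v) with 100 mM PBS pH 7.4. Compound added at 1 μM final with 1% v/v DMSO, held at 37 °C. Aliquots taken at intervals, quenched with two volumes MeCN, centrifuged 9,000 g 10 min at 4 °C. Percent remaining measured by HPLC-ESI-MS/MS.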

[8] = Tmax in mouse at 30 mg/kg, administered as single dose via oral gavage by HPLC-ESI-MS/MS analysis; assay type: ADME, organism-based; settings: in vivo; method in brief: as §1
[9] = n-Octanol-buffer partition co-efficient, log D of the compound at pH 7.4 incubated overnight by shake-flask method; assay type: physicochemical
Method in brief: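 Shake-flask n-octanol/buffer partition at 25 ± 3 °C against 50 mM MOPS pH 7.4, ionic strength 0.15 M with KCl. Pre-saturated phases equilibrated overnight. Each phase diluted in MeOH with internal standard and analysed by HPLC-ESI-MS/MS. Mean of three independent partitions using different octanol/buffer volume ratios.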

Plasma [10] = experiment: Drug uptake in mouse plasma at 30 mg/kg, administered as single dose via oral gavage after 24 hrs by HPLC-ESI-MS/MS analysis; assay type: ADME, organism-based; settings: in vivo
Method in brief: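 Male mice (fasted, four per group) received a single esophageal gavage of 30 mg/kg in 0.5% methylcellulose. Tail-puncture blood was taken at 5–7 time points between 15 and 1440 min. Plasma was separated by centrifugation (5000 rpm, 10 min), stored at –20 °C and quantified by HPLC-ESI-MS/MS. Data are means ± SEM.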

Liver [11] = experiment: Drug level in mouse liver microsomes treated with (S)-3-((S)-4-((5R,8R,9S,10S,13R,14S,17R)-3-hydroxy-10,13-dimethylhexadecahydro-1H-cyclopenta[a]phenanthren-17-yl)pentanamido)-4-(1H-indol-3-yl)butanoic acid by HPLC-ESI-MS/MS analysis

Chain of Ephrin type-A receptor 2 (Mus musculus) (Q03145 whole entry): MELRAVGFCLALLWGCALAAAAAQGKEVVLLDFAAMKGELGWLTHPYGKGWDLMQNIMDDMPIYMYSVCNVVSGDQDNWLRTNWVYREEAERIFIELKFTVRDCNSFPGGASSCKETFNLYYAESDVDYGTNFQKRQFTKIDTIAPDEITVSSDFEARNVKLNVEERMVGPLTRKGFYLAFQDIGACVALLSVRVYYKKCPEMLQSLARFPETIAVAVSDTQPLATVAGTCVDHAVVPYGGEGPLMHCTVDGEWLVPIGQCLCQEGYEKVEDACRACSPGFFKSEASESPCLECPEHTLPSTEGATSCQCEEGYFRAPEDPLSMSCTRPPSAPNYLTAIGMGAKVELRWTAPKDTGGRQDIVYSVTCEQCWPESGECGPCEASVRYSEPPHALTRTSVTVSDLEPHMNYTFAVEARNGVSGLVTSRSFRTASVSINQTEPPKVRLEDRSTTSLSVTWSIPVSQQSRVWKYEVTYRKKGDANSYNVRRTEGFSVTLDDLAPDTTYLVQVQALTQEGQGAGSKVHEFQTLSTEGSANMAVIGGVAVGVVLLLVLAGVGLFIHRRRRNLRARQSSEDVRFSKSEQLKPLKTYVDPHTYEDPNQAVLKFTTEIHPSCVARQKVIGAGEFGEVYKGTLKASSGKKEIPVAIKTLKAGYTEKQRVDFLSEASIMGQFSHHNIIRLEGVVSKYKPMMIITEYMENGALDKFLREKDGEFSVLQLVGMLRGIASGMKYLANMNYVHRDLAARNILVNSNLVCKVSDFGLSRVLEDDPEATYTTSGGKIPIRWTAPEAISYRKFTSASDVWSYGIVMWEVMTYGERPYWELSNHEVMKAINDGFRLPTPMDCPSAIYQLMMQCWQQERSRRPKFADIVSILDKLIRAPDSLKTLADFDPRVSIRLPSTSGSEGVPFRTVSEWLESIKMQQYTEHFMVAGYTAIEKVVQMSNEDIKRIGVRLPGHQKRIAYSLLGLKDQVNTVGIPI
Chain of Ephrin type-A receptor 2 (Q03145 whole entry): as above

SMILES: C[C@H](CCC(=O)NCCC(=O)O)[C@H]1CC[C@H]2[C@@H]3CC[C@@H]4C[C@H](O)CC[C@]4(C)[C@H]3CC[C@]12C
IC50 (Ephrin type-A receptor 2): 29 µM

SMILES: C[C@H](CCC(=O)O)[C@H]1CC[C@H]2[C@@H]3CC[C@@H]4C[C@H](O)CC[C@]4(C)[C@H]3CC[C@]12C [LITHOCHOLIC ACID]
IC50 (Ephrin type-A receptor 2): 79 µM

SMILES: C[C@H](CCC(=O)N[C@H](CC(=O)O)Cc1c[nH]c2ccccc12)[C@H]1CC[C@H]2[C@@H]3CC[C@@H]4C[C@H](O)CC[C@]4(C)[C@H]3CC[C@]12C
Cmax [2]: 10 nM | half-life at 1 µM [3]: 0.28 h | Drug metabolism (Liver [4]): Metabolite_Detected | Drug uptake (Plasma [5]): Active | solubility kinetic at 4 h [6]: 31.8 µM (≈ 18.3 µg/mL)

SMILES: C[C@H](CCC(=O)NCCS(=O)(=O)O)[C@H]1CC[C@H]2[C@@H]3CC[C@@H]4C[C@H](O)CC[C@]4(C)[C@H]3CC[C@]12C [TAUROLITHOCHOLIC ACID]
IC50 (Ephrin type-A receptor 2): 72 µM

SMILES: C[C@H](CCC(=O)N[C@H](CC(=O)O)Cc1c[nH]c2ccccc12)[C@H]1CC[C@H]2[C@@H]3CC[C@@H]4C/C(=N/O)CC[C@]4(C)[C@H]3CC[C@]12C
Cmax [2]: 400 nM | half-life at 1 µM [3]: 1.01 h | remaining at 24 h, 1 µM [7]: 93.7% | IC50 (Ephrin type-A receptor 2): 3.1 µM | Tmax [8]: 1 h | logD [9]: 4.23 | solubility kinetic at 4 h [6]: 51.9 µM (≈ 30.6 µg/mL)

SMILES: C[C@H](CCC(=O)N[C@H](CC(=O)O)Cc1c[nH]c2ccccc12)[C@H]1CC[C@H]2[C@@H]3CC[C@@H]4C[C@H](OC(N)=O)CC[C@]4(C)[C@H]3CC[C@]12C
Cmax [2]: 870 nM | half-life at 1 µM [3]: 2.6 h | remaining at 24 h, 1 µM [7]: 98.2% | IC50 (Ephrin type-A receptor 2): 0.8 µM | Tmax [8]: 1 h | logD [9]: 5.01 | solubility kinetic at 4 h [6]: 18.7 µM (≈ 11.6 µg/mL) | Drug uptake (Plasma [10]): Active

SMILES: C[C@H](CCC(=O)N[C@H](CC(=O)O)Cc1c[nH]c2ccccc12)[C@H]1CC[C@H]2[C@@H]3CC[C@@H]4CCCC[C@]4(C)[C@H]3CC[C@]12C
IC50 (Ephrin type-A receptor 2): 28 µM

SMILES: CO/N=C1\CC[C@@]2(C)[C@H](CC[C@@H]3[C@@H]2CC[C@]2(C)[C@@H]([C@H](C)CCC(=O)N[C@H](CC(=O)O)Cc4c[nH]c5ccccc45)CC[C@@H]32)C1
IC50 (Ephrin type-A receptor 2): 13 µM

SMILES: C[C@H](CCC(=O)N[C@H](CC(=O)O)Cc1c[nH]c2ccccc12)[C@H]1CC[C@H]2[C@@H]3CC[C@@H]4CC(=O)CC[C@]4(C)[C@H]3CC[C@]12C
Drug metabolism (Liver [11]): Metabolite_Detected

Results, then the compound that gave them:

IC50 (Ephrin type-A receptor 2): 14 µM
SMILES: C[C@H](CCC(=O)N[C@H](CC(=O)O)c1ccccc1)[C@H]1CC[C@H]2[C@@H]3CC[C@@H]4C[C@H](O)CC[C@]4(C)[C@H]3CC[C@]12C

inhibition [1]: inactive
SMILES: C[C@H](CCC(=O)NCCCCC(=O)O)[C@H]1CC[C@H]2[C@@H]3CC[C@@H]4C[C@H](O)CC[C@]4(C)[C@H]3CC[C@]12C

IC50 (Ephrin type-A receptor 2): 1.8 µM
SMILES: C[C@H](CCC(=O)N[C@H](CC(=O)O)Cc1csc2ccccc12)[C@H]1CC[C@H]2[C@@H]3CC[C@@H]4C[C@H](O)CC[C@]4(C)[C@H]3CC[C@]12C

inhibition [1]: inactive
SMILES: C[C@H](CCC(=O)NCCCC(=O)O)[C@H]1CC[C@H]2[C@@H]3CC[C@@H]4C[C@H](O)CC[C@]4(C)[C@H]3CC[C@]12C

IC50 (Ephrin type-A receptor 2): 10 µM
SMILES: CC(C)[C@@H](CC(=O)O)NC(=O)CC[C@@H](C)[C@H]1CC[C@H]2[C@@H]3CC[C@@H]4C[C@H](O)CC[C@]4(C)[C@H]3CC[C@]12C

IC50 (Ephrin type-A receptor 2): 3.9 µM
SMILES: C[C@H](CCC(=O)N[C@H](CC(=O)O)Cc1cccc2ccccc12)[C@H]1CC[C@H]2[C@@H]3CC[C@@H]4C[C@H](O)CC[C@]4(C)[C@H]3CC[C@]12C

inhibition [1]: inactive
SMILES: COC(=O)CCNC(=O)CC[C@@H](C)[C@H]1CC[C@H]2[C@@H]3CC[C@@H]4C[C@H](O)CC[C@]4(C)[C@H]3CC[C@]12C

IC50 (Ephrin type-A receptor 2): 18 µM
SMILES: C[C@H](CCC(=O)N[C@H](CC(=O)O)Cc1ccccc1)[C@H]1CC[C@H]2[C@@H]3CC[C@@H]4C[C@H](O)CC[C@]4(C)[C@H]3CC[C@]12C

IC50 (Ephrin type-A receptor 2): 83 µM
SMILES: CSCC[C@@H](CC(=O)O)NC(=O)CC[C@@H](C)[C@H]1CC[C@H]2[C@@H]3CC[C@@H]4C[C@H](O)CC[C@]4(C)[C@H]3CC[C@]12C

inhibition [1]: inactive
SMILES: C[C@H](CCC(=O)N[C@@H](CCc1ccccc1)CC(=O)O)[C@H]1CC[C@H]2[C@@H]3CC[C@@H]4C[C@H](O)CC[C@]4(C)[C@H]3CC[C@]12C

inhibition [1]: inactive
SMILES: CC(C)C[C@@H](CC(=O)O)NC(=O)CC[C@@H](C)[C@H]1CC[C@H]2[C@@H]3CC[C@@H]4C[C@H](O)CC[C@]4(C)[C@H]3CC[C@]12C
